In ChEMBL document CHEMBL4270565, “Design, synthesis and antimicrobial evaluation of propylene-tethered ciprofloxacin-isatin hybrids” (Eur J Med Chem, 2018):
≈ marks a conversion by molar mass, not a printed value.

Experiments:
Klebsiella aerogenes = test: Antibacterial activity against Enterobacter aerogenes ATCC 13048 after 18 to 24 hrs by two-fold serial dilution method; type: functional
In short: (§1)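 Agar two-fold dilution MIC. Compounds were dissolved in 0.1 N NaOH and water, then serially diluted in melted Mueller-Hinton agar, with top concentrations starting at 128. Plates were inoculated at about 10 cfu and incubated at 35 °C for 18–24 h. MIC was taken as the lowest concentration giving 90% inhibition of growth.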

Klebsiella pneumoniae [1] = test: Antibacterial activity against extended-spectrum beta-lactamase deficient Klebsiella pneumoniae 15-2 after 18 to 24 hrs by two-fold serial dilution method; type: functional; in short: as §1
Providencia rettgeri = test: Antibacterial activity against Providencia rettgeri ATCC 31052 after 18 to 24 hrs by two-fold serial dilution method; type: functional; in short: as §1
Enterobacter cloacae = test: Antibacterial activity against Enterobacter cloacae ATCC 43560 after 18 to 24 hrs by two-fold serial dilution method; type: functional
[2] = test system: Stenotrophomonas maltophilia; test: Antibacterial activity against Stenotrophomonas maltophilia ATCC 13636 after 18 to 24 hrs by two-fold serial dilution method; type: functional; in short: as §1
Enterococcus faecalis [3] = test: Antibacterial activity against Enterococcus faecalis ATCC 29212 after 18 to 24 hrs by two-fold serial dilution method; type: functional; in short: as §1
Proteus vulgaris = test: Antibacterial activity against Proteus vulgaris ATCC 29905 after 18 to 24 hrs by two-fold serial dilution method; type: functional; in short: as §1
[4] = test system: Staphylococcus epidermidis; test: Antibacterial activity against methicillin-resistant Staphylococcus epidermidis 13-3 after 18 to 24 hrs by two-fold serial dilution method; type: functional
In short: (§2)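 Agar two-fold serial dilution in Mueller-Hinton agar. Strains came from the Chinese Center for Disease Control and Prevention. Compounds were dissolved in 0.1 N NaOH and water, then diluted in melted agar to final levels stepping down from 128. Plates were inoculated with bacterial cfu and incubated at 35 C for 18–24 h. MIC is the lowest concentration giving 90% growth inhibition.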

Proteus mirabilis = test: Antibacterial activity against Proteus mirabilis 13-1 after 18 to 24 hrs by two-fold serial dilution method; type: functional; in short: as §1
[5] = test system: Acinetobacter calcoaceticus; test: Antibacterial activity against Acinetobacter calcoaceticus ATCC 19606 after 18 to 24 hrs by two-fold serial dilution method; type: functional; in short: as §1
Enterococcus faecium [6] = test: Antibacterial activity against Enterococcus faecium ATCC 700221 after 18 to 24 hrs by two-fold serial dilution method; type: functional; in short: as §1
Escherichia coli [7] = test: Antibacterial activity against extended-spectrum beta-lactamase harboring Escherichia coli ATCC 35218 after 18 to 24 hrs by two-fold serial dilution method; type: functional; in short: as §2
Morganella morganii = test: Antibacterial activity against Morganella morganii ATCC 25830 after 18 to 24 hrs by two-fold serial dilution method; type: functional; in short: as §1
[8] = test system: Staphylococcus epidermidis; test: Antibacterial activity against methicillin-sensitive Staphylococcus epidermidis ATCC 12228 after 18 to 24 hrs by two-fold serial dilution method; type: functional; in short: as §1
Escherichia coli [9] = test: Antibacterial activity against extended-spectrum beta-lactamase deficient Escherichia coli ATCC 25922 after 18 to 24 hrs by two-fold serial dilution method; type: functional; in short: as §1
Staphylococcus aureus [10] = test: Antibacterial activity against methicillin-resistant Staphylococcus aureus ATCC 33591 after 18 to 24 hrs by two-fold serial dilution method; type: functional; in short: as §2
Klebsiella pneumoniae [11] = test: Antibacterial activity against extended-spectrum beta-lactamase harboring Klebsiella pneumoniae ATCC 700603 after 18 to 24 hrs by two-fold serial dilution method; type: functional; in short: as §2
Pseudomonas aeruginosa = test: Antibacterial activity against Pseudomonas aeruginosa ATCC 27853 after 18 to 24 hrs by two-fold serial dilution method; type: functional; in short: as §1
Enterococcus faecium [12] = test: Antibacterial activity against Enterococcus faecium 13-7 after 18 to 24 hrs by two-fold serial dilution method; type: functional; in short: as §1
Staphylococcus aureus [13] = test: Antibacterial activity against methicillin-sensitive Staphylococcus aureus ATCC 29213 after 18 to 24 hrs by two-fold serial dilution method; type: functional; in short: as §2
Enterococcus faecalis [14] = test: Antibacterial activity against Enterococcus faecalis ATCC 51299 after 18 to 24 hrs by two-fold serial dilution method; type: functional; in short: as §1
[15] = test system: Mycobacterium tuberculosis; test: Antimycobacterial activity against Mycobacterium tuberculosis H37Rv after 7 days; type: functional; settings: 168 h
In short: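 Rapid direct susceptibility test in 48-well plates. Two-fold dilutions of compound from DMSO stocks were mixed with an equal volume of bacterial suspension. Medium-only wells served as growth controls and water-only wells as no-growth controls. Plates were sealed and held at 37 C in a humid box, and controls were checked at 3 days. MIC (90% growth inhibition) was read visually by high-magnification observation of the cells and re-read at 7 days.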

Citrobacter freundii = test: Antibacterial activity against extended-spectrum beta-lactamase harboring Citrobacter freundii ATCC 43864 after 18 to 24 hrs by two-fold serial dilution method; type: functional; in short: as §2
[16] = Cytotoxicity against African green monkey Vero cells assessed as reduction in cell viability after 72 hrs by MTT assay; type: cell-based; settings: chlorocebus sabaeus
In short: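 VERO cells were kept in MEM with Earle's salts and 10% FBS at 37 °C, 5% CO2. They were seeded in 96-well plates and allowed to recover for 24 h. Cells were then exposed to compounds in DMSO over a series from 1000 down to 4 for 72 h. Viability was read by MTT, and CC50 was calculated by Bliss analysis.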

Serratia marcescens = test: Antibacterial activity against Serratia marcescens ATCC 21074 after 18 to 24 hrs by two-fold serial dilution method; type: functional; in short: as §1
[17] = AUC (0 to infinity) in ICR mouse at 50 mg/kg, po administered as single dose by HPLC analysis; type: ADME, organism-based; design: dose 50 mg/kg, route oral, time infinity; settings: in vivo
In short: (§3)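 Mice (3 per group), fasted overnight, given a single oral dose of 50 mg/kg as a suspension in 0.5% CMC. Jugular vein blood taken at 0.25, 0.5, 1, 2, 4, 6, 8 and 24 h. Serum proteins precipitated with acetonitrile and centrifuged; the dried supernatant was redissolved in acetonitrile for HPLC. PK parameters were derived directly from the concentration–time data.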

[18] = Tmax in ICR mouse at 50 mg/kg, po administered as single dose by HPLC analysis; type: ADME, organism-based; settings: in vivo; in short: as §3
[19] = Cmax in ICR mouse at 50 mg/kg, po administered as single dose by HPLC analysis; type: ADME, organism-based; design: dose 50 mg/kg, route oral; settings: in vivo; in short: as §3

Row | Compound | MIC90 (Klebsiella aerogenes) | MIC90 (Klebsiella pneumoniae [1]) | MIC90 (Providencia rettgeri) | MIC90 [2] | MIC90 (Enterococcus faecalis [3]) | MIC90 (Proteus vulgaris) | MIC90 [4] | MIC90 (Proteus mirabilis) | MIC90 [5] | MIC90 (Enterococcus faecium [6]) | MIC90 (Escherichia coli [7]) | MIC90 (Morganella morganii) | MIC90 [8] | MIC90 (Escherichia coli [9]) | MIC90 (Staphylococcus aureus [10]) | MIC90 (Klebsiella pneumoniae [11]) | MIC90 (Pseudomonas aeruginosa) | MIC90 (Enterococcus faecium [12]) | MIC90 (Staphylococcus aureus [13]) | MIC90 (Enterococcus faecalis [14]) | also measured
1 | CO/N=C1\C(=O)N(CCCN2CCN(c3cc4c(cc3F)c(=O)c(C(=O)OCCCN3C(=O)/C(=N/OC)c5ccccc53)cn4C3CC3)CC2)c2ccccc21 | 64 µg/mL (≈ 83.8 µM) | 32 µg/mL (≈ 41.9 µM) | 64 µg/mL (≈ 83.8 µM) | 128 µg/mL (≈ 168 µM) | 64 µg/mL (≈ 83.8 µM) | 32 µg/mL (≈ 41.9 µM) | 128 µg/mL (≈ 168 µM) | 64 µg/mL (≈ 83.8 µM) | 128 µg/mL (≈ 168 µM) | 128 µg/mL (≈ 168 µM) | 4 µg/mL (≈ 5.24 µM) | 128 µg/mL (≈ 168 µM) | 32 µg/mL (≈ 41.9 µM) | 4 µg/mL (≈ 5.24 µM) | > 128 µg/mL | 64 µg/mL (≈ 83.8 µM) | 64 µg/mL (≈ 83.8 µM) | > 128 µg/mL | 128 µg/mL (≈ 168 µM) | 128 µg/mL (≈ 168 µM) | MIC90 (Enterobacter cloacae): 32 µg/mL (≈ 41.9 µM); MIC90 [15]: 12.5 µg/mL (≈ 16.4 µM); MIC90 (Citrobacter freundii): 64 µg/mL (≈ 83.8 µM); CC50 at 72 h [16]: 64 µg/mL (≈ 83.8 µM); MIC90 (Serratia marcescens): 64 µg/mL (≈ 83.8 µM)
2 | O=C(O)c1cn(C2CC2)c2cc(N3CCNCC3)c(F)cc2c1=O [CIPROFLOXACIN] | ≤ 0.03 µg/mL | ≤ 0.03 µg/mL | ≤ 0.03 µg/mL | 2 µg/mL (≈ 6.04 µM) | 0.5 µg/mL (≈ 1.51 µM) | ≤ 0.03 µg/mL | 64 µg/mL (≈ 193 µM) | ≤ 0.03 µg/mL | 0.5 µg/mL (≈ 1.51 µM) | 8 µg/mL (≈ 24.1 µM) | ≤ 0.03 µg/mL | ≤ 0.03 µg/mL | 0.125 µg/mL (≈ 0.377 µM) | ≤ 0.03 µg/mL | 0.5 µg/mL (≈ 1.51 µM) | 0.5 µg/mL (≈ 1.51 µM) | 0.25 µg/mL (≈ 0.754 µM) | 128 µg/mL (≈ 386 µM) | 0.25 µg/mL (≈ 0.754 µM) | 0.5 µg/mL (≈ 1.51 µM) | AUC(0-inf) [17]: 17800 ng·h/mL; Tmax [18]: 1.8 h; Cmax [19]: 3130 ng/mL; MIC90 [15]: 0.78 µg/mL (≈ 2.35 µM); MIC90 (Citrobacter freundii): ≤ 0.03 µg/mL; CC50 at 72 h [16]: 128 µg/mL (≈ 386 µM); MIC90 (Serratia marcescens): 0.06 µg/mL (≈ 0.181 µM)
3 | CCO/N=C1\C(=O)N(CCCN2CCN(c3cc4c(cc3F)c(=O)c(C(=O)O)cn4C3CC3)CC2)c2ccccc21 | ≤ 0.03 µg/mL | 0.03 µg/mL (≈ 0.0534 µM) | ≤ 0.03 µg/mL | 0.125 µg/mL (≈ 0.223 µM) | 1 µg/mL (≈ 1.78 µM) | ≤ 0.03 µg/mL | 2 µg/mL (≈ 3.56 µM) | ≤ 0.03 µg/mL | 1 µg/mL (≈ 1.78 µM) | 8 µg/mL (≈ 14.2 µM) | ≤ 0.03 µg/mL | 0.03 µg/mL (≈ 0.0534 µM) | 0.25 µg/mL (≈ 0.445 µM) | ≤ 0.03 µg/mL | 0.25 µg/mL (≈ 0.445 µM) | 0.5 µg/mL (≈ 0.89 µM) | 1 µg/mL (≈ 1.78 µM) | 32 µg/mL (≈ 57 µM) | 0.25 µg/mL (≈ 0.445 µM) | 1 µg/mL (≈ 1.78 µM) | MIC90 (Enterobacter cloacae): 0.06 µg/mL (≈ 0.107 µM); MIC90 [15]: 0.78 µg/mL (≈ 1.39 µM); MIC90 (Citrobacter freundii): ≤ 0.03 µg/mL; CC50 at 72 h [16]: 64 µg/mL (≈ 114 µM); MIC90 (Serratia marcescens): 0.125 µg/mL (≈ 0.223 µM)
